Laboratory results: ChEMBL document CHEMBL1149111, “Design and synthesis of a fluoroindolocarbazole series as selective topoisomerase I active agents. Discovery of water-soluble 3,9-difluoro-12,13-dihydro-13-[6-amino-beta-D-glucopyranosyl]-5H,13H-benzo[b]- thienyl[2,3-a]pyrrolo[3,4-c]carbazole- 5,7(6H)-dione (BMS-251873) with curative antitumor …” (J Med Chem, 2004)

How the values were obtained:
[1] = Ratio for cytotoxicity against camptothecin resistant P388/CPT45 cells to that of parental P388 cells; assay type: functional, Mus musculus
Summary of the method: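 Cytotoxicity after 3-day continuous exposure by tetrazolium dye conversion, read at 450 nm, in camptothecin-resistant P388/CPT45 cells and parental P388 cells; value is IC50 in P388/CPT45 divided by IC50 in P388.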

[2] = biological target: T1, DNA topoisomerase 1 (Homo sapiens) (UniProt P11387); assay: Ratio of effective concentration for inducing single strand breaks in the DNA substrate by topoisomerase I compared to camptothecin
T1 sequence (whole entry): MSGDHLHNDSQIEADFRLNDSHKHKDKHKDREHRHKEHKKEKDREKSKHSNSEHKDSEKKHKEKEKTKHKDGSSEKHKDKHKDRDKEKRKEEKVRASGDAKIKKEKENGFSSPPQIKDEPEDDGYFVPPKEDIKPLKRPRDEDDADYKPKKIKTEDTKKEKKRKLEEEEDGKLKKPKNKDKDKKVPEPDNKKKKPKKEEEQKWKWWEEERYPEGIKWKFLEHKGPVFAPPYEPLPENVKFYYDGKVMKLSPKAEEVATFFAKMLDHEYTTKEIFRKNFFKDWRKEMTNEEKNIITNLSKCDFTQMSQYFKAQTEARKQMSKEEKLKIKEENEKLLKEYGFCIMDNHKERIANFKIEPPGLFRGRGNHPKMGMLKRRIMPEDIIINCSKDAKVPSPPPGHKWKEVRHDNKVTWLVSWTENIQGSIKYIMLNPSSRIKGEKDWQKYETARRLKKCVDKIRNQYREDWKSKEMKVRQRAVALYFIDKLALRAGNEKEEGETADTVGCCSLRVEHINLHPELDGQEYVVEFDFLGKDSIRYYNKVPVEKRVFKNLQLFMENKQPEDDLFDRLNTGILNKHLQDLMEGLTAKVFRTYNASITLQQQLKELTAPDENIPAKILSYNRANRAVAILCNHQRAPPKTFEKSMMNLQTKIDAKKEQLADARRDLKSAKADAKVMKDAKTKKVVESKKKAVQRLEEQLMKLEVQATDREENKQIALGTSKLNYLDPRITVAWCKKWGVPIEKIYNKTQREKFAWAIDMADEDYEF
Summary of the method: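 Topoisomerase I-mediated single-strand breaks in DNA substrate assayed by a modified Hsiang protocol; median effective concentration (EC50) for break induction divided by camptothecin EC50 measured in the same experiment.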

[3] = system: P388; assay: In vitro cytotoxic concentration against P388 murine leukemia cells was determined; assay type: functional, cell-based; conditions: Mus musculus
Summary of the method: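 P388 murine leukemia cells exposed continuously to compound for 3 days; proliferation measured by soluble tetrazolium/formazan conversion (absorbance 450 nm). IC50 = concentration reducing absorbance to 50% of untreated control cells; reported as mean.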

[4] = Volume of distribution of compound in plasma was determined at 5 mg/Kg; assay type: ADME, organism-based; conditions: mouse, read-out: Vds
[5] = Half life of compound was determined in plasma of mice at 5 mg/Kg; assay type: ADME, organism-based; conditions: mouse
[6] = system: Mus musculus; assay: Area under curve was determined for the compound at 5 mg/Kg; assay type: ADME, organism-based; conditions: in vivo
[7] = system: Mus musculus; assay: Inhibitory concentration of compound was determined after intravenous administration in mice after 8 hours of exposure at 5 mg/Kg; assay type: ADME, organism-based
[8] = Plasma clearance at 5 mg/Kg; assay type: ADME, organism-based; conditions: mouse
[9] = Volume of distribution of compound in plasma was determined at 24 mg/Kg; assay type: ADME, organism-based; conditions: mouse, read-out: Vds
[10] = Half life of compound was determined in plasma of mice at 24 mg/Kg; assay type: ADME, organism-based; conditions: mouse
[11] = system: Mus musculus; assay: Inhibitory concentration of compound was determined after intravenous administration in mice after 8 hours of exposure at 24 mg/Kg; assay type: ADME, organism-based
[12] = system: Mus musculus; assay: Area under curve was determined for the compound at 24 mg/Kg; assay type: ADME, organism-based; conditions: in vivo
[13] = Plasma clearance at 24 mg/Kg; assay type: ADME, organism-based; conditions: mouse

Row | Compound | Ratio [2] | Ratio [1] | IC50 [3] | other results
1 | O=C1NC(=O)c2c1c1c3ccccc3sc1c1c2c2cc(F)ccc2n1C1OC(CO)C(O)C(O)C1O (stereo not given) | 2.2 | >51.3 | 155 nM | 
2 | CN1C(=O)c2c(c3c4cc(F)ccc4n(C4OC(CO)C(O)C(O)C4O)c3c3[nH]c4ccc(F)cc4c23)C1=O (stereo not given) | 1 | >10.8 | 862 nM | 
3 | O=C1NC(=O)c2c1c1c3ccccc3oc1c1c2c2cc(F)ccc2n1C1OC(CO)C(O)C(O)C1O (stereo not given) | 1.5 | 13.6 | 529 nM | 
4 | CN1C(=O)c2c(c3c4cc(F)ccc4n(C4OC(CO)C(O)C(O)C4O)c3c3sc4ccc(F)cc4c23)C1=O (stereo not given) | 0.48 | 14.1 | 236 nM | 
5 | O=C1c2c(c3c4cc(F)ccc4n(C4OC(CO)C(O)C(O)C4O)c3c3[nH]c4ccc(F)cc4c23)C(=O)N1O (stereo not given) | 0.08 | 19.6 | 35 nM | 
6 | NN1C(=O)c2c(c3c4cc(F)ccc4n(C4OC(CO)C(O)C(O)C4O)c3c3[nH]c4ccc(F)cc4c23)C1=O (stereo not given) | 0.22 | 196.9 | 20 nM | 
7 | O=C1NC(=O)c2c1c1c3cccc(Cl)c3[nH]c1c1c2c2cccc(Cl)c2n1C1OC(CO)C(O)C(O)C1O (stereo not given) | > 500 | 1.26 | 540 nM | 
8 | O=C1NC(=O)c2c1c1c3cc(F)ccc3sc1c1c2c2cc(F)ccc2n1C1OC(CO)C(O)C(O)C1O (stereo not given) | 0.09 | 232.5 | 10 nM | Vd [4]: 1.27 L/kg; half-life [5]: 456 min; AUC [6]: 0.068 uM hr ml-1; IC50 [7]: 150 nM; clearance [8]: 9.33 mL/min/kg

Continued, in another order:

Row | Ratio [2] | Compound | Ratio [1] | IC50 [3] | other results
9 | 0.69 | O=C1NC(=O)c2c1c1c3cc(F)c(F)cc3[nH]c1c1c2c2cc(F)c(F)cc2n1C1OC(CO)C(O)C(O)C1O (stereo not given) | 67.1 | 7 nM | 
10 | 3.1 | O=C1NC(=O)c2c1c1c3ccccc3[nH]c1c1c2c2ccc(F)cc2n1C1OC(CO)C(O)C(O)C1O (stereo not given) | 4.6 | 392 nM | 
11 | 6.6 | O=C1NC(=O)c2c1c1c3ccccc3[nH]c1c1c2c2cc(F)ccc2n1C1OC(CO)C(O)C(O)C1O (stereo not given) | >9.5 | 1040 nM | 
12 | 1.7 | O=C1NC(=O)c2c1c1c3cc(F)ccc3[nH]c1c1c2c2ccccc2n1C1OC(CO)C(O)C(O)C1O (stereo not given) | 31.7 | 101 nM | 
13 | > 200 | O=C1NC(=O)c2c1c1c3ccc(F)cc3[nH]c1c1c2c2ccccc2n1C1OC(CO)C(O)C(O)C1O (stereo not given) | 11.4 | 98 nM | 
14 | > 600 | Cn1c2cc(F)c(F)cc2c2c3c(c4c5cc(F)c(F)cc5n(C5OC(CO)C(O)C(O)C5O)c4c21)C(=O)NC3=O (stereo not given) | >1 | > 8720 nM | 
15 | 0.27 | O=C1NC(=O)c2c1c1c3cc(F)ccc3oc1c1c2c2cc(F)ccc2n1C1OC(CO)C(O)C(O)C1O (stereo not given) | 63.7 | 114 nM | 
16 | 2 | O=C1NC(=O)c2c1c1c3ccc(F)cc3[nH]c1c1c2c2ccc(F)cc2n1C1OC(CO)C(O)C(O)C1O (stereo not given) | 8.7 | 260 nM | 
17 | 0.22 | O=C1NC(=O)c2c1c1c3cc(F)ccc3[nH]c1c1c2c2cc(F)ccc2n1C1OC(CO)C(O)C(O)C1O (stereo not given) | 182.7 |  | Vd [9]: 0.1 L/kg; half-life [10]: 96 min; IC50 [11]: 860 nM; AUC [12]: 0.17 uM hr ml-1; clearance [13]: 3.6 mL/min/kg
